For data set [1], the species on record is Oryctolagus cuniculus. Kind of data set: Inhibition of trypsin-like activity of rabbit reticulocyte 20S proteasome at 100 uM. In a few lines: (§1)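 Trypsin-like site: proteasome exposed to 0.1-100 µM compound, fluorogenic substrate hydrolysis read 1 h at 37 °C in pH 7.5 20 mM Tris, 1 mM DTT, 10% glycerol without SDS; 3% DMSO final. Initial rates relative to untreated control: >100% expressed as activation factor, <100% as inhibition; Ki via Vi/V0 = 1/(1+[I]/Ki(app)) or IC50 = Ki(1+[S]/Km).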

For data set [2], the species on record is Oryctolagus cuniculus. Kind of data set: Inhibition of post acid activity of rabbit reticulocyte 20S proteasome at 100 uM.
A short description of data set [3]: Inhibition of trypsin-like activity of rabbit reticulocyte 20S proteasome. On the set-up: species or system Oryctolagus cuniculus. In a few lines: as §1
The species entered for data set [4] is Oryctolagus cuniculus. Kind of data set: Inhibition of chymotrypsin-like activity of rabbit reticulocyte 20S proteasome at 100 uM.
Data set [5] is described as follows: Inhibition of chymotrypsin-like activity of rabbit reticulocyte 20S proteasome. On the set-up: species or system Oryctolagus cuniculus.
Data set [6] in a line: Inhibition of post acid activity of rabbit reticulocyte 20S proteasome. On the set-up: species or system Oryctolagus cuniculus.
The species entered for data set [7] is Oryctolagus cuniculus. Kind of data set: Activation of chymotrypsin-like activity of rabbit reticulocyte 20S proteasome relative to control.
For data set [8], the species on record is Oryctolagus cuniculus. Kind of data set: Activation of trypsin-like activity of rabbit reticulocyte 20S proteasome relative to control. In a few lines:
as §1

The nature of data set [9]: Stability in RPMI medium in presence of 20% fetal calf serum. The data set is classed as ADME. As to conditions: cattle, RPMI medium with 20% fetal calf serum. In outline: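 Compound incubated up to 2 days at 37 °C in RPMI with 20% fetal calf serum. Stopped with ethanol, centrifuged at 4 °C, supernatant analysed by RP-HPLC. Half-life from linear least-squares fit of log[I] versus time, at least five points.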

For a further data set, the system named is HEK293. Kind of data set: Cytotoxicity against human HEK293 cells at 50 uM after 48 hrs by MTT assay. The class given is functional, cell-based. In outline: (§2)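 5 × 10^3 cells grown in triplicate 48 h with or without 50 µM inhibitor. Media: DMEM for HeLa and T-47D; MEM for HEK-293, HuH7 and Hep G2; McCoy for HCT-116; each with 10% FBS, 5% CO2. Survival read by MTT metabolism at 37 °C, relative to DMSO-only control.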
A general note: Tetrazolium assays rely on reduction of a dye to a coloured formazan, in cell work by metabolically active cells.

Data set [10] relates to HeLa. Kind of data set: Cytotoxicity against human HeLa cells by MTT assay. The class given is functional, cell-based.
The next data set relates to HCT-116. Kind of data set: Growth inhibition of human HCT116 cells at 50 uM after 48 hrs by MTT assay. The class given is functional, cell-based. In outline: as §2
The test system of data set [11] is HeLa. Kind of data set: Cytotoxicity against human HeLa cells at 50 uM after 48 hrs by MTT assay. The data set is classed as functional, cell-based. In a few lines: as §2
The subject of the next data set is T47D. Kind of data set: Growth inhibition of human T47D cells at 50 uM after 48 hrs by MTT assay. The data set is classed as functional, cell-based. In outline:
as §2

The next data set has as its system Huh-7. Kind of data set: Growth inhibition of human HuH7 cells at 50 uM after 48 hrs by MTT assay. The class given is functional, cell-based. In a few lines:
as §2

The next data set concerns HepG2. Kind of data set: Growth inhibition of human HepG2 cells at 50 uM after 48 hrs by MTT assay. The class given is functional, cell-based. In a few lines: as §2

Each structure is given as a SMILES string. Calls of active or inactive are those of the source. The rule behind the calls is not given here. Residues, ends and D or L forms follow the SMILES beside them. *: point of attachment. Boc = CC(C)(C)OC(=O)*; NHBn = c1ccc(CN*)cc1; NHPh = c1ccc(N*)cc1; Bn = c1ccc(C*)cc1 Some results are limits rather than exact numbers.

For orientation: inhibition means the percentage by which the read-out fell short of the control. A lower inhibition goes with little suppression. The term Ki denotes a measure of affinity in units of concentration, obtained from inhibition or displacement. With `CCOC(=O)[C@H](Cc1c[nH]c2c(Br)cccc12)NC(=O)[C@H](CC(C)C)NC(=O)[C@H](Cc1ccc(OCc2ccccc2)c(I)c1)NC(=O)OC(C)(C)C`, the inhibition in the data set filed under Oryctolagus cuniculus [1], in the data set listed under Oryctolagus cuniculus [2] and in the data set listed under Oryctolagus cuniculus [4] was under 20% in each case. Besides, the Ki in [3], in data set [5] and in data set [6] was over 100 µM throughout.
For `CC(C)(C)OC(=O)NCCCCNC(=O)[C@H](Cc1c[nH]c2ccccc12)NC(=O)[C@H](CC(N)=O)NC(=O)[C@H](Cc1ccc(OCc2ccccc2)cc1)NC(=O)OC(C)(C)C`, the inhibition in the data set listed under Oryctolagus cuniculus [2] is under 20%. For the same compound, the Fold change in the data set listed under Oryctolagus cuniculus [7] turned out to be 1.6; in the data set listed under Oryctolagus cuniculus [8], 2.2. This compound also registered a Ki in [6] of over 100 µM.
Take `C[C@H](NC(=O)[C@H](Cc1ccc(OCc2ccccc2)cc1)NC(=O)OC(C)(C)C)C(=O)N[C@@H](Cc1c[nH]c2ccccc12)C(=O)Nc1ccccc1` (Boc-Tyr(Bn)-Ala-Trp-NHPh): the inhibition in the data set listed under Oryctolagus cuniculus [2] was under 20%. In addition, the values for the Fold change in the data set listed under Oryctolagus cuniculus [7] and in the data set filed under Oryctolagus cuniculus [8] were 1.4 and 1.6, respectively. The compound further registered an inhibition constant Ki in data set [6] of over 100 µM.
As to `CC(C)(C)OC(=O)N[C@@H](Cc1ccc(OCc2ccccc2)cc1)C(=O)N[C@@H](CC(N)=O)C(=O)N[C@@H](Cc1c[nH]c2ccccc12)C(=O)Nc1ccccc1` (Boc-Tyr(Bn)-Asn-Trp-NHPh), the inhibition in the data set listed under Oryctolagus cuniculus [2] is under 20%. The Fold change in the data set filed under Oryctolagus cuniculus [7] stood at 1.5; in the data set filed under Oryctolagus cuniculus [8], 1.6. This compound registered a Ki in data set [6] of over 100 µM.
For `COC(=O)[C@H](Cc1c[nH]c2c(Br)cccc12)NC(=O)[C@H](C)NC(=O)[C@H](Cc1ccc(OCc2ccccc2)c(I)c1)NC(=O)OC(C)(C)C`, the inhibition in the data set filed under Oryctolagus cuniculus [1] and in the data set listed under Oryctolagus cuniculus [4] was under 20% each time. Further, the Ki is over 100 µM in data set [3], over 100 µM in data set [5] and 96.4 µM in [6].
In the data set filed under Oryctolagus cuniculus [2], `CC(C)(C)OC(=O)NCCCCNC(=O)[C@H](Cc1c[nH]c2ccccc12)NC(=O)[C@H](CCCCNC(=O)OC(C)(C)C)NC(=O)[C@H](Cc1ccc(OCc2ccccc2)cc1)NC(=O)OC(C)(C)C` had an inhibition of under 20%. Also, the figures for the Fold change in the data set listed under Oryctolagus cuniculus [7] and in the data set filed under Oryctolagus cuniculus [8] were 1.6 and 1.9, respectively. The compound also yielded a Ki in data set [6] of over 100 µM.
Turning to `CC(C)(C)OC(=O)N[C@@H](Cc1ccc(OCc2ccccc2)cc1)C(=O)N[C@@H](CCCN(C(=N)NC(=O)OCc1ccccc1)C(=O)OCc1ccccc1)C(=O)N[C@@H](Cc1c[nH]c2ccccc12)C(=O)Nc1ccc(O)cc1`, the inhibition in the data set listed under Oryctolagus cuniculus [1], in the data set filed under Oryctolagus cuniculus [2] and in the data set filed under Oryctolagus cuniculus [4] was under 20% throughout. Besides, the Ki in [3], in data set [5] and in data set [6] was over 100 µM in each case.
As to `CC(C)C[C@H](NC(=O)[C@H](Cc1ccc(OCc2ccccc2)cc1)NC(=O)OC(C)(C)C)C(=O)N[C@@H](Cc1c[nH]c2ccccc12)C(=O)NCc1ccccc1` (Boc-Tyr(Bn)-Leu-Trp-NHBn), in the data set filed under Oryctolagus cuniculus [2], the inhibition was under 20%. Also, the Fold change is 1.3 in the data set filed under Oryctolagus cuniculus [7] and 1.9 in the data set listed under Oryctolagus cuniculus [8]. Moreover, the Ki in data set [6] was over 100 µM.
For orientation: half-life means the time in which the quantity being followed falls by half. `C[C@H](NC(=O)[C@H](Cc1ccc(OCc2ccccc2)c(I)c1)NC(=O)OC(C)(C)C)C(=O)N[C@@H](Cc1c[nH]c2c(Br)cccc12)C(=O)O`: the Ki in [3] is 3 µM; in data set [5] it was 1.6 µM; in data set [6] it was 2.8 µM. For the same compound, the half-life in data set [9] was 37 h.
As for `C[C@H](NC(=O)[C@H](Cc1ccc(OCc2ccccc2)cc1)NC(=O)OC(C)(C)C)C(=O)N[C@@H](Cc1c[nH]c2ccccc12)C(=O)NCCCCNC(=O)OC(C)(C)C`, the inhibition in the data set filed under Oryctolagus cuniculus [2] is under 20%. The results for the Fold change in the data set listed under Oryctolagus cuniculus [7] and in the data set listed under Oryctolagus cuniculus [8] were 1.5 and 3.2, respectively. The compound also had a Ki in data set [6] of over 100 µM.
For `COC(=O)[C@@H]1Cc2c[nH]c3c(cccc23)-c2ccc(cc2OC)C[C@H](NC(=O)OC(C)(C)C)C(=O)N[C@@H](C)C(=O)N1`, the inhibition in the data set filed under Oryctolagus cuniculus [1], in the data set listed under Oryctolagus cuniculus [2] and in the data set listed under Oryctolagus cuniculus [4] was under 20% in each case. The Ki in data set [3] was over 100 µM; in [5], over 100 µM; in data set [6], 37.1 µM.
On to `CC(C)(C)OC(=O)N[C@@H](Cc1ccc(OCc2ccccc2)cc1)C(=O)N[C@@H](CC(N)=O)C(=O)N[C@@H](Cc1c[nH]c2ccccc12)C(=O)NCc1ccccc1` (Boc-Tyr(Bn)-Asn-Trp-NHBn), for which the half-life in data set [9] is 6.5 h. In addition, the results for the Ki in data set [5] and in data set [6] were 59.3 µM and 84.2 µM, respectively. Also, the Fold change in the data set filed under Oryctolagus cuniculus [8] came to 2.2.
In the data set listed under Oryctolagus cuniculus [2], `CC(C)(C)OC(=O)NCCCC[C@H](NC(=O)[C@H](Cc1ccc(OCc2ccccc2)cc1)NC(=O)OC(C)(C)C)C(=O)N[C@@H](Cc1c[nH]c2ccccc12)C(=O)NCc1ccccc1` (Boc-Tyr(Bn)-Lys(Boc)-Trp-NHBn) came in with an inhibition of under 20%. The Fold change in the data set listed under Oryctolagus cuniculus [7] is 1.3; in the data set filed under Oryctolagus cuniculus [8], 1.8. In data set [6], this compound came in with a Ki of over 100 µM.
Turning to `CC(C)(C)OC(=O)N[C@@H](Cc1ccc(OCc2ccccc2)cc1)C(=O)N[C@@H](CC(N)=O)C(=O)N[C@@H](Cc1c[nH]c2ccccc12)C(=O)Nc1ccc(O)cc1`, the inhibition in the data set listed under Oryctolagus cuniculus [1] was under 20%. Besides, the Ki in data set [3] was over 100 µM; in data set [5], over 100 µM; in data set [6] it was 23.4 µM.
As to `CCOC(=O)[C@H](Cc1c[nH]c2c(Br)cccc12)NC(=O)[C@H](CC(C)C)NC(=O)[C@H](Cc1ccc(OC)c(I)c1)NC(=O)OC(C)(C)C`, the inhibition in the data set listed under Oryctolagus cuniculus [1] and in the data set filed under Oryctolagus cuniculus [4] was under 20% in each case. The Ki in [3], in data set [5] and in data set [6] was over 100 µM each time.
The term IC50 denotes the point on the concentration scale where inhibition reaches its midpoint. A lower IC50 goes with greater potency in that assay. Compound `C[C@H](NC(=O)[C@H](Cc1ccc(OCc2ccccc2)cc1)NC(=O)OC(C)(C)C)C(=O)N[C@@H](Cc1c[nH]c2ccccc12)C(=O)Nc1ccc(O)cc1` had an inhibition in the data set filed under Oryctolagus cuniculus [1] of under 20%. Besides, the result with HEK293, in the data set with HCT-116, in the data set with HeLa [11], in the data set with T47D and in the data set on Huh-7 was Active. Also, in the data set on HeLa [10], the IC50 came to 15 µM. The Ki in [3] is over 100 µM; in data set [5], 65.7 µM; in [6], 1 µM. In addition, the outcome with HepG2 was inactive.
